Active and inactive are the calls of the source. No cut-off for these calls is given here.
What follows are compounds tested against T1, Interferon-induced guanylate-binding protein 1/Serine/threonine-protein kinase pim-1 (Homo sapiens) (UniProt P11309+P32455) (assay: Inhibition of GBP1 (unknown origin)-PIM1 (unknown origin) interaction at 100 nM by SPR analysis). Conditions: not given.
T1 sequence (P11309 whole entry, looked up): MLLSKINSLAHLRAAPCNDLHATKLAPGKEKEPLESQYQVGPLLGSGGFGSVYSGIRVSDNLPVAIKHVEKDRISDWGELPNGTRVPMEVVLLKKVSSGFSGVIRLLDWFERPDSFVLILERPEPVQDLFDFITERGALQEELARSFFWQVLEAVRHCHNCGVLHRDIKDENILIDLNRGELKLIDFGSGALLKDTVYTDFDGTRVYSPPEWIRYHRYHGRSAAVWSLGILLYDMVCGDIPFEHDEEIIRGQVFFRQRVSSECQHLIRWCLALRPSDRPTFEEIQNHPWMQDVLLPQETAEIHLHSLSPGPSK
T1 sequence (P32455 whole entry, looked up): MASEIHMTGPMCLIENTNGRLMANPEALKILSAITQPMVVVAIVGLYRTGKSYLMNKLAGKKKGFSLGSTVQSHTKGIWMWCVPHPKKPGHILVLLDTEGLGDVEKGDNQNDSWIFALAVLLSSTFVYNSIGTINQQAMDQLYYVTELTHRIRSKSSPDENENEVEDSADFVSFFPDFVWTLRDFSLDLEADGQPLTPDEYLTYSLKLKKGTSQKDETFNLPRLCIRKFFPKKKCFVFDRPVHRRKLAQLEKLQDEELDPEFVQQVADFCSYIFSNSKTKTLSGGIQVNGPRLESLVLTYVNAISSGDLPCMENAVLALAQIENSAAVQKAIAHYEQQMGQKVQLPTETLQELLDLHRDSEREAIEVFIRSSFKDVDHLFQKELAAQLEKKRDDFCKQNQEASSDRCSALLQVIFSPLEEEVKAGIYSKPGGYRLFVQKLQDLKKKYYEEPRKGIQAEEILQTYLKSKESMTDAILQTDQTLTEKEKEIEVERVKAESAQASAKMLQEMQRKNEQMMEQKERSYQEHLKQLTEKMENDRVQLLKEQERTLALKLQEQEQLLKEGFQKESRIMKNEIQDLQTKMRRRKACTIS
Type: protein assay
How it was run: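 Recombinant PIM1 amine-coupled (50 μg/mL in acetate pH 5.5, ~2000 RU) on an EDC/S-NHS-activated GLM chip; blank acetate-treated channel as reference. Compound co-injected with GBP1 280 nM in TBST, 30 μL/min for 120 s, 15 min dissociation. Carbonic anhydrase 280 nM was the negative control. % inhibition = RU with compound over RU with GBP1 alone; runs done at least three times.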
`COc1cccc(C2C3=C(COC3=O)N(CCO)c3cc4c(cc32)OCCO4)c1` (configuration not stated) was tested, and the inhibition was “inactive”. `COc1cc(C2C3=C(COC3=O)N(CCO)c3cc4c(cc32)OCCO4)cc(OC)c1O` (configuration not stated) was tested, and the inhibition was “inactive”. In the case of `COc1ccc(C2C3=C(COC3=O)N(CCO)c3cc4c(cc32)OCO4)cc1` (configuration not stated), the inhibition is reported as “inactive”. `COc1ccc(C2C3=C(COC3=O)N(CCO)c3cc4c(cc32)OCCO4)cc1OC` (configuration not stated) was tested, and the inhibition was “inactive”. Compound `COc1cccc(C2C3=C(COC3=O)N(CCO)c3cc(OC)c(OC)cc32)c1` (configuration not stated) has an inhibition of 10%. For `COc1cc(C2C3=C(COC3=O)N(CCO)c3cc4c(cc32)OCO4)cc(OC)c1OC` (configuration not stated), the inhibition was “inactive”. In the case of `COc1cccc(C2C3=C(COC3=O)N(CCO)c3cc(OC)ccc32)c1` (configuration not stated), the inhibition is reported as 10%. Compound `COc1ccc2c(c1)N(CCO)C1=C(C(=O)OC1)C2c1ccccc1` (configuration not stated) has an inhibition of 65%. For `O=C1OCC2=C1C(c1ccc(Cl)c(Cl)c1)c1cc3c(cc1N2CCO)OCCO3` (configuration not stated), the inhibition was “inactive”. For `COc1ccc(C2C3=C(COC3=O)N(CCO)c3cc4c(cc32)CCC4)cc1OC` (configuration not stated), the inhibition was “inactive”. With `COc1cc2c(cc1OC)N(CCO)C1=C(C(=O)OC1)C2c1cccc(Cl)c1` (configuration not stated) the inhibition was 10%. In the case of `O=C1OCC2=C1C(c1ccccc1)c1cc3c(cc1N2CCO)OCO3` (configuration not stated), the inhibition is reported as “inactive”. With `COc1ccc(C2C3=C(COC3=O)N(CCO)c3cc4c(cc32)CCC4)cc1` (configuration not stated) the inhibition was “inactive”. In the case of `O=C1OCC2=C1C(c1ccccc1)c1cc3c(cc1N2CCO)CCC3` (configuration not stated), the inhibition is reported as “inactive”. `COc1cc(C2C3=C(COC3=O)N(CCO)c3cc4c(cc32)CCC4)cc(OC)c1O` (configuration not stated) was tested, and the inhibition was “inactive”. With `COc1ccc(C2C3=C(COC3=O)N(CCO)c3cc4c(cc32)OCCO4)cc1` (configuration not stated) the inhibition was “inactive”. For `COc1cc2c(cc1OC)N(CCO)C1=C(C(=O)OC1)C2c1ccc(Cl)c(Cl)c1` (configuration not stated), the inhibition was “inactive”. For `CCc1ccc2c(c1)N(CCO)C1=C(C(=O)OC1)C2c1cc(OC)c(OC)c(OC)c1` (configuration not stated), the inhibition was “inactive”. `COc1cc2c(cc1OC)N(CCO)C1=C(C(=O)OC1)C2c1ccccc1` (configuration not stated) was tested, and the inhibition was “inactive”. In the case of `COc1cc(C2C3=C(COC3=O)N(CCO)c3cc4c(cc32)OCO4)cc(OC)c1O` (configuration not stated), the inhibition is reported as “inactive”. For `O=C1OCC2=C1C(c1cccc(Br)c1)c1cc3c(cc1N2CCO)OCCO3` (configuration not stated), the inhibition was “inactive”. With `COc1cc(C2C3=C(COC3=O)N(CCO)c3cc4c(cc32)OCCO4)cc(OC)c1OC` (configuration not stated) the inhibition was “inactive”. For `O=C1OCC2=C1C(c1cccc(Cl)c1)c1cc3c(cc1N2CCO)OCCO3` (configuration not stated), the inhibition was “inactive”. For `COc1ccc(C2C3=C(COC3=O)N(CCO)c3cc(OC)c(OC)cc32)cc1` (configuration not stated), the inhibition was “inactive”. With `O=C1OCC2=C1C(c1cccc(Cl)c1)c1cc3c(cc1N2CCO)OCO3` (configuration not stated) the inhibition was “inactive”. `CCc1ccc2c(c1)N(CCO)C1=C(C(=O)OC1)C2c1cccc(Cl)c1` (configuration not stated) was tested, and the inhibition was 10%. `COc1ccc2c(c1)N(CCO)C1=C(C(=O)OC1)C2c1cccc(Br)c1` (configuration not stated) was tested, and the inhibition was 10%. `COc1ccc(C2C3=C(COC3=O)N(CCO)c3cc4c(cc32)OCO4)cc1OC` (configuration not stated) was tested, and the inhibition was “inactive”. `COc1cccc(C2C3=C(COC3=O)N(CCO)c3cc4c(cc32)OCO4)c1` (configuration not stated) was tested, and the inhibition was “inactive”. For `COc1cc2c(cc1OC)N(CCO)C1=C(C(=O)OC1)C2c1cc(OC)c(OC)c(OC)c1` (configuration not stated), the inhibition was 10%. `COc1cc(C2C3=C(COC3=O)N(CCO)c3cc4c(cc32)CCC4)cc(OC)c1OC` (configuration not stated) was tested, and the inhibition was “inactive”. `CCc1ccc2c(c1)N(CCO)C1=C(C(=O)OC1)C2c1cccc(Br)c1` (configuration not stated) was tested, and the inhibition was “inactive”. For `COc1ccc(C2C3=C(COC3=O)N(CCO)c3cc(OC)ccc32)cc1` (configuration not stated), the inhibition was 10%. For `CCc1ccc2c(c1)N(CCO)C1=C(C(=O)OC1)C2c1ccccc1` (configuration not stated), the inhibition was “inactive”. In the case of `O=C1OCC2=C1C(c1cccc(Cl)c1)c1cc3c(cc1N2CCO)CCC3` (configuration not stated), the inhibition is reported as “inactive”. For `O=C1OCC2=C1C(c1cccc(Br)c1)c1cc3c(cc1N2CCO)CCC3` (configuration not stated), the inhibition was “inactive”. In the case of `CCc1ccc2c(c1)N(CCO)C1=C(C(=O)OC1)C2c1ccc(Cl)c(Cl)c1` (configuration not stated), the inhibition is reported as “inactive”. For `COc1ccc(C2C3=C(COC3=O)N(CCO)c3cc(OC)c(OC)cc32)cc1OC` (configuration not stated), the inhibition was 10%. In the case of `COc1ccc2c(c1)N(CCO)C1=C(C(=O)OC1)C2c1ccc(OC)c(OC)c1` (configuration not stated), the inhibition is reported as “inactive”. Compound `COc1cc2c(cc1OC)N(CCO)C1=C(C(=O)OC1)C2c1cccc(Br)c1` (configuration not stated) has an inhibition of 10%. In the case of `O=C1OCC2=C1C(c1ccccc1)c1cc3c(cc1N2CCO)OCCO3` (configuration not stated), the inhibition is reported as “inactive”. `COc1cccc(C2C3=C(COC3=O)N(CCO)c3cc4c(cc32)CCC4)c1` (configuration not stated) was tested, and the inhibition was “inactive”. `COc1ccc2c(c1)N(CCO)C1=C(C(=O)OC1)C2c1cc(OC)c(OC)c(OC)c1` (configuration not stated) showed an inhibition of 10%. In the case of `O=C1OCC2=C1C(c1ccc(Cl)c(Cl)c1)c1cc3c(cc1N2CCO)CCC3` (configuration not stated), the inhibition is reported as “inactive”.

These compounds were tested against T1, Interferon-induced guanylate-binding protein 1/Serine/threonine-protein kinase pim-1 (Homo sapiens) (assay: Inhibition of GBP1 (unknown origin)-PIM1 (unknown origin) interaction by SPR analysis). Conditions: not given.
Type: protein assay
How it was run: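 Recombinant PIM1 (50 μg/mL in acetate buffer pH 5.5) amine-coupled to GLM chip via EDC/S-NHS (~2000 RU); compound (0.1, 1, 10, 100 nM) co-injected with GBP1 280 nM in TBST, 30 μL/min, 120 s, 15 min dissociation; DMSO 0.2% v/v. CA 280 nM negative control. % inhibition = RU with compound over GBP1-alone maximum; runs at least three times.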
With `COc1ccc2c(c1)N(CCO)C1=C(C(=O)OC1)C2c1ccccc1` (configuration not stated) the inhibition was “Dose-dependent effect”.

Each compound was assayed against T1, Interferon-induced guanylate-binding protein 1/Serine/threonine-protein kinase pim-1 (Homo sapiens) (assay: Inhibition of GBP1-PIM1 interaction in human SKOV3 cells at 100 nM after 3 hrs by co-immunoprecepitation method). Conditions: SK-OV-3.
Type: cell-based
How it was run: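 SKOV3 cells treated 3 h with compound; cells scraped, lysed, PIM1 immunoprecipitated (anti-IgG negative control); co-precipitated GBP1 detected by Western blot with anti-GBP1 (67 kD band, antibodies 1:200 in 5% milk–TBST). Bands quantified by densitometry; DMSO vehicle control.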
`COc1ccc2c(c1)N(CCO)C1=C(C(=O)OC1)C2c1ccccc1` (configuration not stated) was tested, and the inhibition was “Active”. In the case of `COc1ccc2c(c1)N(CCO)C1=C(C(=O)OC1)C2c1cc(OC)c(OC)c(OC)c1` (configuration not stated), the inhibition is reported as “inactive”.
